# Neddylation inh – blocks human cullin neddylation; P61081+Q13564; TR-FRET cullin neddylation, biochemical; inhibition, % at 25 µM; 0.58% of 360,000 active; AID 651699; in the data active means inhibition above about 36%
# Cardio protect – protects H9c2 cardiomyocytes from peroxide injury; H2O2 injury protection, ATPLite, 2 h; protection from H2O2 cell death, % at 20 µM; 0.63% of 360,000 active; AID 588492;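 active means compounds giving at least 50% protection of heart cells from peroxide-induced death in the single-dose screen, raw or plate-pattern-corrected value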;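 further: 0% = DMSO wells with peroxide and 100% = DMSO wells without peroxide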
# ASAP1 inh – ASAP1 ArfGAP inhibition | Q9ULH1 | ASAP1-stimulated ARF1 GTP hydrolysis, GDP FP detection | inhibition, % at 16.5 µM | 0.19% of 360,000 active | AID 624377; in the data active means inhibition above about 25%;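 further: 0% = vehicle with enzyme and substrate and 100% = no enzyme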
# Target sequence (Q9ULH1 325-724 limits assumed): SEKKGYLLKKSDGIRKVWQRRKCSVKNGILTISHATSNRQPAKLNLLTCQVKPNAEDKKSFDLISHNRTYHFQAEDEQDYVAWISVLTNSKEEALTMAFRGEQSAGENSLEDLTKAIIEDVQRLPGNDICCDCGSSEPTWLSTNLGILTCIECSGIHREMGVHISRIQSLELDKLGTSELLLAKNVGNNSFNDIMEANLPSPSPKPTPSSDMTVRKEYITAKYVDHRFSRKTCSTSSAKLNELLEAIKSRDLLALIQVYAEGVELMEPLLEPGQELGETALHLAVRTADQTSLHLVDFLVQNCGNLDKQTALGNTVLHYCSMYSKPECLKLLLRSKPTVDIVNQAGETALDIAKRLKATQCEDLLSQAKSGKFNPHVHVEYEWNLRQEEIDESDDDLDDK
# ARFGAP1 inh – inhibitors of rat ARFGAP1; Q62848; Arfgap1-stimulated ARF1 GTP hydrolysis, GDP FP detection; inhibition, % at 16.5 µM; 0.26% of 360,000 active;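 active means inhibition above a per-plate limit, mean inhibition of low control wells plus 3 SD, cut at about 25% in these data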;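 further: 0% = DMSO wells with enzyme and 100% = wells lacking Arfgap1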
# Target sequence (Q62848 1-136 limits assumed): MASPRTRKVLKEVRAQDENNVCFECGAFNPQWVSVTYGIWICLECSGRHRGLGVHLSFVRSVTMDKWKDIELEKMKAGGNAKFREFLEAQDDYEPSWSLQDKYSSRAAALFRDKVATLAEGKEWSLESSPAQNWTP
#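 Material: rat Arfgap1 GAP domain (His6, aa 1-136), purified enzyme. Also added: human ARF1(Δ1-17)-GTP substrate. Compound dosing: 16.5 µM single point, 1.26% DMSO. Timing: enzyme reaction 120 min at 25 °C after 20 min preincubation. Signal: GDP detection by fluorescence polarization. Read-out basis: percent inhibition of GAP-stimulated GDP formation, scaled between DMSO and no-Arfgap1 medians.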
# ASAP1 inh confirm – ASAP1 inhibition confirmed | ASAP1-stimulated Arf1 GTPase, GDP fluorescence polarization | AID 624431 | shares compounds with ASAP1 inh | 37% of 620 active | inhibition, % at 16.5 µM;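 active means mean inhibition over triplicates exceeds the hit threshold derived for the earlier primary screening run, cut at about 25% in these data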
# The depositor's hits bear a star; nt = no result shown; ! = a repeat was not active. The list is not random: actives were taken first. Their share in the collection is about 1.6%.
SMILES,Neddylation inh,Cardio protect,ASAP1 inh,ARFGAP1 inh,ASAP1 inh confirm
COc1cc2c3nnc(-c4ccc(F)cc4)c-3cn(Cc3cccc(C)c3)c2cc1OC,nt,-39,123*,-6,181*
COc1nccc(Nc2ccccc2)c1C#N,8,0,28*,1,5
Cc1ccc(Nc2nc(NCCO)c3ccccc3n2)cc1C,24,-18,28*,18,6
COc1ccc2nc(NC(=S)NC(=O)c3ccco3)sc2c1,-2,-13,-4,-10,nt
O=C1CCn2c1c(O)c1ccccc1c2=O,nt,3,37*,9,15
COC(=O)C1=C(C)N(C)C(=NCc2cccc(C(F)(F)F)c2)NC1c1cccc(F)c1 (stereo not drawn),nt,nt,-2,-1,nt
O=C(N/N=C/C=C/c1ccco1)c1cnccn1,-1,10,-5,-10,nt
S=C(Nc1ccc2nsnc2c1)N1CCCC1,15,-7,35*,6,-2
COc1ccc(-c2cc(-c3nnc(COC(=O)CC4CCCC4)o3)c3ccccc3n2)cc1OC,nt,18,-3,-2,nt
CC(/C=C/c1ccccc1)=N\NC(=O)CNC(=O)c1ccccc1Cl,-16,6,25*,1,5
COc1ccc2nc3c(c(-c4ccccc4)c2c1)CCC3,22,4,-9,0,nt
COc1ccc(C(=O)Nc2ccc(Cl)cc2C(=O)NCc2ccco2)cc1,-37,-4,27*,4,7
C[C@H](O)[C@@H]1CN2CCc3c([nH]c4c(-c5ccccc5)cccc34)[C@@H]2C[C@@H]1N(C)C(=O)Nc1ccccc1,nt,nt,8,10,nt
NC(=O)c1nsc(C(=O)N(c2cccc(O)c2)C(C(=O)NC2CCCC2)c2ccc(Cl)cc2)c1N (stereo not drawn),36,7,5,3,nt
COC(=O)[C@@]12C[C@@H](CC(=O)NCc3cccc4ccccc34)C(=O)N(Cc3ccccc3)C1=CCC(C)(C)C2,1,nt,8,3,nt
O=C1Nc2ccccc2C(=O)N(c2ccc3c(c2)OCCO3)C1C(=O)NC1CC1 (stereo not drawn),-8,nt,-1,-6,nt
CS(=O)(=O)Nc1ccc(-c2ccc(/C=C3\SC(N)=NC3=O)o2)cc1,-29,20,30*,10,62*
Cc1cc(N2CCN(C)CC2)nc2ccc(NC(=O)CCC3CCCC3)cc12,34,-1,28*,24,39*
CCOc1cccc(N(C(=O)CNC(=O)c2ccco2)C(C(=O)NCC2CCCO2)c2ccccc2)c1 (stereo not drawn),0,18,25*,4,1
COCCN=C1Sc2ccccc2[C@@H]2C[C@H]3[C@H](CON3C)CN12,nt,nt,-8,-9,nt
Cc1ccc(Cl)c2sc(NC(=O)C3=COCCO3)nc12,9,-3,27*,8,14
O=C(COc1ccc(Cl)cc1)N/N=C/c1cccc2cccnc12,-80,38,-11,-13,nt
O=c1c2ccccc2nc(/C=C/c2cccc([N+](=O)[O-])c2)n1CCO,-10,3,1,-5,nt
Cc1c(O)ccc(/C=N/Nc2nc(-c3cccnc3)nc3ccccc23)c1O,3,20,27*,8,22
C#CCNC(=O)C[C@H]1C[C@@]2(C(=O)OC)C(=C[C@H](C3CCCC3)O[C@@H]2C)N(Cc2ccccc2)C1=O,nt,nt,1,-1,nt
SMILES,Neddylation inh,Cardio protect,ASAP1 inh,ARFGAP1 inh,ASAP1 inh confirm
Cc1[nH]c2ccccc2c1C(=O)c1c(N)[nH]c(C(=O)c2ccccc2)c1-c1ccc(Cl)cc1,nt,nt,4,11,nt
COc1cc2nc(N(C)C)nc(N)c2cc1OC,nt,1,-4,9,nt
Brc1ccc(-c2ccc3c(n2)CCCN3Cc2ccccn2)cc1,nt,nt,1,-7,nt
CCN1CCN(Cc2ccc(NC(=O)c3cc(NC(=O)c4cc5cccc(OC)c5o4)cc(OC)c3)cc2C(F)(F)F)CC1,26,-36,29*!,20,49*
C=CC[C@H](CC(=O)N[C@H](CO)Cc1ccccc1)C(=O)N[C@@H](COC(=O)[C@@H](CC=C)Cc1ccc(F)cc1)Cc1c[nH]c2ccccc12,-23,10,15,6,nt
COc1cccc(-c2onc3ccc(C(=O)/C=C/N(C)C)cc23)c1,7,18,35*,2,51*
COc1ccc(Br)cc1C(=O)Nc1ccc(N2CCCC2)cc1,12,3,32*,46*,49*
COc1ccc(-c2nc3ccc(C(=O)NCC(OC)OC)cc3nc2-c2ccc(OC)cc2)cc1,16,9,-18,12,nt
Cc1noc(C)c1COc1cccc(C(=O)OCC(=O)NC(=O)c2ccc(OC(F)F)cc2)c1,-109,-6,30*,18,24
C[C@@H]1CN([C@H](C)CO)C(=O)c2c(c3ccccc3n2C)-c2ccccc2CO[C@@H]1CN(C)C(=O)CCN(C)C,nt,nt,-2,1,nt
COc1ccc(/C=C2/Sc3ccc(C(=O)NCCCN4CCOCC4)cc3NC2=O)cc1OC,11,14,32*,17,89*
Cc1ccccc1NC(=O)c1cccc(N2C(=O)C3C4CC(C(Br)C4Br)C3C2=O)c1 (stereo not drawn),-23,-2,28*,8,6
COC(=O)C1CCN(C2CN(Cc3ccc([N+](=O)[O-])cc3)S(=O)(=O)C2)CC1 (stereo not drawn),-16,3,-7,-17,nt
Cc1cc(NC(=O)C2CCN(C(=O)c3ccco3)CC2)ccc1Br,13,-7,30*,3,1
CCOC(=O)c1[nH]c2ccc(OC)cc2c1NC(=O)c1ccc2c(c1)OCO2,8,15,-1,0,nt
COc1ccc(-n2cc(CNCC3CCOCC3)c(-c3cccc(F)c3)n2)cc1,nt,8,-17,4,nt
COc1cc2c3c(c1OC)C1(C=CC(=NO)C=C1)CC3N(C(C)=O)CC2 (stereo not drawn),-6,6,-3,-2,nt
Fc1ccc(Nc2nc(-c3ccncc3)nc3ccccc23)cc1F,34,-6,38*,6,36*
Cn1c(N)c(C(=O)COC(=O)CCc2nc3ccccc3s2)c(=O)n(C)c1=O,-1,0,31*,4,3
CCCCCCCCCCCC(=O)c1c(O)cccc1O,-5,-16,28*,14,11
COc1cc2cc(C(=O)N/N=C/c3ccccc3Cl)[nH]c2cc1OC,nt,45,28*,6,53*
O=C(c1ccco1)[C@@H]1[C@@H]2C(=O)N(c3ccc(F)cc3)C(=O)[C@@H]2C2c3ccccc3C=CN21 (stereo partly drawn),nt,nt,25*,5,9
O=C(N/N=C/c1cccc2nccnc12)c1ccccc1O,-38,12,3,9,nt
COc1cc(/C=C(/C#N)c2nc3ccccc3[nH]2)ccc1OCc1ccc(C(=O)O)o1,29,0,1,6,nt
